# Compound activity: PubChem, several laboratories
# Beta apoptosis: blocks beta cell apoptosis. INS-1E cytokine-induced death, ATP luminescence, 48 h; percent of positive-control rescue, neutral wells zero. protection from apoptosis, % (concentration not given with the values). 300,000 compounds, 0.8% hits. AID 435005;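 active = Every replicate reaches about 75%, or at least half do and their mean reaches it too, limit read from the data; inconclusive = At least half of replicates reach the limit but their mean does not; inactive = Under half of replicates reach the limit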;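 also: 0% = cytokine-treated negative control wells and 100% = positive control rescue; higher means more ATP so stronger rescue from cytokine killing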
# SKKanGAS inh: blocks kanamycin growth of S. pyogenes SKKanGAS strain. BacTiter-Glo, 6 h. 300,000 compounds, 1.3% hits. inhibition, % at 7.5 µM;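 active = mean replicate score, as percent of positive control median, at least 50; inconclusive = mean below 50 but one replicate at or above 50; inactive = mean and every replicate below 50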;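 also: strain carries kanamycin resistance gene driven by streptokinase promoter and grows in 40 µg/ml kanamycin; loss of luminescence reflects streptokinase promoter inhibition or plain growth inhibition; 0% = median of DMSO wells and 100% = positive control at its reference dose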
# Mdm2-MdmX inh: human Mdm2/MdmX binding inhibition; 330,000 compounds, 3% hits; inhibition, % at 8 µM; O15151+Q00987; SaOS-2 split-luciferase Mdm2/MdmX complementation, luminescence;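 active = inhibition of at least 50% at 8 µM in the primary screen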
# Lmaj promast: reduces viability of Leishmania major promastigotes; 200,000 compounds, 9% hits; AID 1063; resazurin fluorescence viability; inhibition, % at 10 µM; in the data active = inhibition above about 50%;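 also: promastigotes grown with compound for 44 hours at 28 °C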
# CSC inhib: blocks cancer stem cells; cancer stem cell-like cells viability, luminescence; 300,000 compounds, 1.1% hits; AID 2717; inhibition, % at 7.5 µM; in the data active = inhibition above about 75%; inconclusive = no clear call, values can overlap the other calls; tested in HMLE shEcad cells
# T cruzi repl: T. cruzi replication inhibition; T. cruzi beta-gal in NIH3T3, luminescence, 90 h; inhibition, % (concentration not given with the values); 300,000 compounds, 1.4% hits; AID 1885;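 active = mean inhibition across valid replicates above about 55%, limit read from the data; inconclusive = mean below that limit but half or more replicates reach it; inactive = mean below it, under half of replicates reach it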;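 also: signal also drops with host cell toxicity which is not excluded here; 0% = plate median of DMSO wells and 100% = zero luminescence signal; higher percent means less beta-gal luminescence so fewer parasites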
#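 System: NIH/3T3 fibroblasts plus reporter T. cruzi. Medium: DMEM plus 2% FBS. Probe or stimulus: 5000 reporter trypomastigotes per well. Compound: single 50 nL compound addition per well in DMSO. Incubation: co-culture of at least 90 h after 3 h attachment. Detection: GalScreen β-gal luminescence, detergent lysis, 60 min. Evaluation: parasite load inhibition, %.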
# Numbers without * were called inactive; ? = inconclusive; · = no result given. In the library only some 9.4% were active in any assay of this set; here they are far more common.
SMILES,Beta apoptosis,SKKanGAS inh,Mdm2-MdmX inh,Lmaj promast,CSC inhib,T cruzi repl
CC1=C/C(=N\OC(=O)/C=C/c2ccccc2)C(C)=CC1=O,-20.0,1.0,31.5,100.0*,9.8,-30.6
O=C1C2C3C=CC(C3)C2C(=O)N1c1ccccc1OS(=O)(=O)c1ccccc1 (stereo not given),-0.7,-2.6,-10.0,62.9*,10.5,3.7
CCc1c(C)nc2cc(-c3ccc(OC)c(OC)c3)nn2c1N1CCC(C)CC1,5.6,57.0*,5.3,11.7,10.7,25.0
Cc1ccc2nc3c(cc(C(N)=S)c(=N)n3CCCOC(C)C)c(=O)n2c1,8.6,1.0,49.4,85.7*,·,63.8*
CC1SC(c2ccc(F)cc2)NC1=O (stereo not given),-2.3,-12.5,-16.1,-4.6,-4.5,-17.7
CCc1cc2c(=O)c(-c3cnn(-c4ccccc4)c3)c(C)oc2cc1OCC(=O)Nc1cccc(C)c1,-3.9,-6.0,1.5,66.5*,43.3,-8.1
O=C(Cc1ccc(Cl)cc1)Nc1cccc(S(=O)(=O)Nc2ccccc2F)c1,-6.2,9.8,21.8,69.1*,9.2,-9.0
COc1ccc(C(=O)OCC(=O)NCCN2C(=O)CSC2=O)cc1,1.4,-0.8,-40.4,-1.1,-11.1,-3.1
CC1CCN(CCCCOc2ccccc2[N+](=O)[O-])CC1,2.3,-4.9,12.6,89.5*,2.3,-30.2
COc1cc2cc(C(c3nnnn3C3CCCC3)N3CCCCCC3)c(=O)[nH]c2cc1OC (stereo not given),3.8,3.4,-2.9,1.1,-5.8,5.3
CCn1c(SCC(=O)NCC2CCCO2)nc2c([nH]c3ccccc32)c1=O (stereo not given),3.9,-1.3,16.6,·,-0.3,-12.4
OCC1(CCOc2ccccc2)CCN(CCCn2cccn2)CC1,-3.6,-1.7,-18.3,80.7*,-5.6,-1.1
O=C(NCc1nnc(SCC(=O)N2CCCC2)o1)c1cccc(C(F)(F)F)c1,-2.7,44.8,12.4,·,-5.6,-4.1
CCOC(=O)C1CCCN(C(=O)c2ccc(C)c(NC(=O)C3=C(C)OCCS3)c2)C1 (stereo not given),-2.4,3.9,8.1,·,-3.4,-15.6
COc1ccc(S(=O)(=O)NCC(c2cccnc2)N2CCN(c3ccc(F)cc3)CC2)cc1C (stereo not given),·,-3.2,·,96.4*,·,44.0
O=C(Nc1ccc(N2CCN(C(=O)c3ccc(Cl)cc3)CC2)cc1)c1cc2ccccc2o1,5.9,7.0,8.8,-1.1,-3.7,3.8
O=C(N/N=C/c1cccs1)c1cc(-c2ccncc2)nc2ccccc12,-1.1,-14.0,·,13.8,40.9,-45.9
OCCNc1nc(-c2ccccc2)c2cc(Br)ccc2n1,9.2,1.1,22.2,·,1.5,3.7
CC1(C)CC(=O)C2=C(C1)Oc1nc3ccccc3cc1C2C(C#N)C#N (stereo not given),-20.6,-2.7,47.5,100.1*,49.1,·
CCN(Cc1ccccc1)C(=O)COC(=O)c1cc(Cl)nc(Cl)c1,6.2,-18.3,-11.7,-1.8,-17.0,-12.6
COc1cc([C@H]2Oc3c(OC)cc(CCCO[C@@H]4O[C@H](CO)[C@@H](O)[C@H](O)[C@H]4O)cc3[C@@H]2CO)ccc1O,-4.3,·,13.2,·,1.5,·
O=C(Nc1nnc(SCc2ccc(F)cc2)s1)C1CC(=O)N(Cc2ccccc2)C1 (stereo not given),1.2,3.4,-20.4,54.4*,-4.5,0.3
COc1ccc(C2(c3ccc(OC)cc3)NC(=O)N(CC(=O)NC3CCCC3)C2=O)cc1,-5.0,0.8,5.7,·,-16.5,-5.3
COc1cc(C(=O)O/N=C2\C=CC(=O)C(C)=C2)cc(OC)c1OC,65.3,0.1,32.4,100.5*,27.9,13.0
COc1cc(OC)c(N(C)S(=O)(=O)c2cccc(C(=O)OCC(=O)NCc3ccco3)c2)cc1Cl,-0.5,5.0,42.1,53.2*,27.5,-5.5
SMILES,Beta apoptosis,SKKanGAS inh,Mdm2-MdmX inh,Lmaj promast,CSC inhib,T cruzi repl
CCOC(=O)C1CCN(c2ncnc3c2[nH]c2cccc(OC)c23)CC1,-0.9,4.0,6.2,73.1*,-9.0,1.3
CCOc1ccccc1NC(=O)c1cccc(S(=O)(=O)N(Cc2ccccc2)c2ccccc2OC)c1,2.1,10.0,45.7,85.7*,3.2,49.9
CCOc1ccc(NC(=O)C2CC(C)=C(C)CC2C(=O)O)cc1 (stereo not given),1.1,0.4,2.9,80.5*,0.5,9.1
O=C(CSc1nnc2ccccn12)Nc1ccc(S(=O)(=O)N2CCOCC2)cc1,-2.5,-0.5,4.7,-3.6,-10.1,2.4
CC(=O)Nc1cccc(NC(=O)CSc2nc(=O)n3cccc(C)c3n2)c1,·,-1.8,-38.3,·,-5.6,-2.8
CCC(C)(C)n1nnnc1C(c1ccc(C)cc1)N1CCN(Cc2ccc3c(c2)OCO3)CC1 (stereo not given),-0.8,-23.2,28.0,80.6*,19.5,13.4
CCC1CCCCN1S(=O)(=O)c1ccc(C(=O)Nc2nnc(-c3cccs3)o2)cc1 (stereo not given),27.0,·,36.6,99.2*,-7.1,·
Cc1ccc(C(c2c(C)nn(-c3ccccc3)c2N)c2c(C)nn(-c3ccccc3)c2N)cc1,2.7,-5.0,8.9,95.5*,6.5,18.1
CCOC(=O)N1CCN(C(=O)c2ccccc2NC(=O)c2ccc(C(C)(C)C)cc2)CC1,0.3,1.0,1.5,73.7*,-4.1,4.7
COc1ccc(-c2nn(-c3ccccc3)cc2/C=N/NC(=O)c2ccc3c(c2)OCO3)cc1,16.7,17.2,19.8,17.2,9.3,13.9
CCOC(=O)c1sc(NC(=O)Nc2ccccc2)cc1C,15.6,-25.9,-163.4,92.4*,33.1,54.1
CC(C)[C@H]1C(=O)Nc2ccccc2N1C(=O)N[C@@H](Cc1ccccc1)C(=O)N[C@@H](Cc1ccccc1)C(=O)O,-2.9,4.1,23.5,·,5.2,-10.3
Cc1cccc(C2CC(c3ccc(F)cc3)Nc3nc(N)nn32)c1 (stereo not given),0.4,5.6,14.2,93.2*,-4.9,3.2
Cc1cc2nc(-c3ccc[nH]c3=O)[nH]c2cc1C,78.0*,35.2,-4.4,·,63.6,1.6
O=C(Nc1ccc(Br)c(C(F)(F)F)c1)c1ccccc1,11.2,21.0,-10.8,61.4*,23.9,3.7
Nc1ncnc2c1ncn2[C@@H]1O[C@H](CNC(=O)[C@H]2CCC(=O)N2)[C@@H](O)[C@H]1O,·,·,3.4,·,·,·
CCOC(=O)c1[nH]c2ccc(Cl)cc2c1-c1ccccc1,1.9,-0.8,-13.6,-2.8,32.2,20.7
Cc1cnc(C(=O)OCC(=O)N2CCN(S(=O)(=O)c3ccc(Cl)cc3)CC2)cn1,-6.7,0.6,14.2,·,-8.1,7.3
CC(=O)Nc1cccc(C(=O)N/N=C/c2ccccc2F)c1,-3.3,-3.7,-1.9,83.0*,0.3,-9.0
O=C(CCl)Nc1ccccc1C(=O)NCc1ccccc1,-3.1,-3.2,45.9,41.9,-3.1,17.7
O=C(CCCNc1ccccc1)N/N=C/c1cccs1,-11.4,-3.5,14.9,1.6,-5.0,4.0
COC(=O)C1=CN(C(C)C)C=C(C(=O)OC)C1c1cc2c(cc1Br)OCO2,9.3,3.6,14.5,99.9*,28.9,31.9
c1ccc2c(c1)ccc1ccccc12,·,·,6.8,·,·,·
CC1CCN(Cc2ccc(NC(=O)C3CCN(c4nnc(-n5cccc5)s4)CC3)cc2)CC1,1.8,0.8,36.5,92.1*,-4.6,4.5
COCC(=O)N1CCC(Oc2ccc(C(=O)N3CCCCC3COC)cc2)CC1 (stereo not given),-2.3,1.8,1.9,·,-8.7,-0.7
